test system: not listed separately; experiment: Antimitotic activity against human U373 cells by [3H]thymidine incorporation assay; assay type: functional, U-373MG ATCC; conditions: U373 MG, read-out: ID50 (the source's name)

Structure (SMILES)	IC50 [µM]
CCCCCCCCO[C@H]1O[C@H](CO)[C@@H](O)[C@H](O)[C@H]1NC(C)=O	> 50
CC(=O)N[C@H]1[C@@H](OCc2ccccc2)O[C@H](CO)[C@@H](O)[C@@H]1O	> 50
CCCCCCCC/C=C\CCCCCCCCO[C@H]1O[C@H](CO)[C@@H](O)[C@H](OS(=O)(=O)O)[C@H]1NC(C)=O	9.6
C=CCCC(=O)N[C@H]1[C@@H](OCCc2ccccc2)O[C@H](CO)[C@@H](O)[C@@H]1OS(=O)(=O)O	> 50
C=CCCC(=O)N[C@H]1[C@@H](OCCCCCCCCCCCCCCCC)O[C@H](CO)[C@@H](O)[C@@H]1OS(=O)(=O)O	33
CCCCCCCC/C=C\CCCCCCCC(=O)N[C@H]1[C@@H](OCCCCCCCC)O[C@H](CO)[C@@H](O)[C@@H]1O	13.3
CC(=O)N[C@H]1[C@@H](OCCCCc2ccccc2)O[C@H](CO)[C@@H](O)[C@@H]1O	> 50
CCCCC(=O)N[C@H]1[C@@H](OCCc2ccccc2)O[C@H](COCC(CO)(CO)CO)[C@@H](O)[C@@H]1O	> 50
CCCCC(=O)N[C@H]1[C@@H](OCCc2ccccc2)O[C@H](COCC(O)CO)[C@@H](O)[C@@H]1O (mixture of isomers)	> 50
C=CCCC(=O)N[C@H]1[C@@H](OCCc2ccccc2)O[C@H](CO)[C@@H](O)[C@@H]1O	> 50
C=CCCC(=O)N[C@H]1[C@@H](OCCCCCCCCCCCCCCCC)O[C@H](CO)[C@@H](O)[C@@H]1O	> 50
CCCCCCCCCCCCCCCCO[C@H]1O[C@H](COCC(CO)(CO)CO)[C@@H](O)[C@H](O)[C@H]1NC(=O)CCCC	27.3
CCCCCCCCCCCCCCCCO[C@H]1O[C@H](COCC(O)CO)[C@@H](O)[C@H](O)[C@H]1NC(=O)CCCCCCCCCCCCCCC (mixture of isomers)	3.3
CC(=O)N[C@H]1[C@@H](OCCc2ccccc2)O[C@H](CO)[C@@H](O)[C@@H]1O	> 50
CCCCCCCCCCCCCCCCO[C@H]1O[C@H](COCC(CO)(CO)COS(=O)(=O)O)[C@@H](O)[C@H](O)[C@H]1NC(=O)CCCC	3.2
CCCCCCCCCCCCCCCCO[C@H]1O[C@H](COC[C@@H](O)CO)[C@@H](O)[C@H](O)[C@H]1NC(=O)CCCC	5.6
CCCCCCCC/C=C\CCCCCCCC(=O)N[C@H]1[C@@H](OCCCCCCCC)O[C@H](COS(=O)(=O)O)[C@@H](O)[C@@H]1O	12.6
CCCCCCCCCCCCCCCCO[C@H]1O[C@H](COCC(O)CO)[C@@H](O)[C@H](O)[C@H]1NC(=O)CCCC (stereo not given in full)	4.6
C=CCCC(=O)N[C@H]1[C@@H](OCCc2ccccc2)O[C@H](COS(=O)(=O)O)[C@@H](O)[C@@H]1O	> 50
CCCCCCCC/C=C\CCCCCCCCO[C@H]1O[C@H](CO)[C@@H](O)[C@H](O)[C@H]1NC(C)=O	4.6
CCCCC(=O)N[C@H]1[C@@H](OCCc2ccccc2)O[C@H](COCC(CO)(CO)COS(=O)(=O)O)[C@@H](O)[C@@H]1O	6.7
CCCCCCCCO[C@H]1O[C@H](CO)[C@@H](O)[C@H](O)[C@H]1NC(=O)c1ccccc1	> 50
CCCCCCCCCCCCCCCCO[C@H]1O[C@H](CO)[C@@H](O)[C@H](O)[C@H]1NC(C)=O	> 50
CCCCCCCC/C=C\CCCCCCCC(=O)N[C@H]1[C@@H](OCCCCCCCC)O[C@H](CO)[C@@H](O)[C@@H]1OS(=O)(=O)O	15.6
CCCCCCCC/C=C\CCCCCCCC(=O)N[C@H]1[C@@H](OCCCCCCCC)O[C@H](COCC(CO)(CO)CO)[C@@H](O)[C@@H]1O	20.6
CCCCCCCCCCCCCCCCO[C@H]1O[C@H](COC[C@H](O)CO)[C@@H](O)[C@H](O)[C@H]1NC(=O)CCCC	4.9
CCCCCCCC/C=C\CCCCCCCCO[C@H]1O[C@H](COS(=O)(=O)O)[C@@H](O)[C@H](O)[C@H]1NC(C)=O	13

test system: C6; experiment: Antimitotic activity against rat C6 cells by [3H]thymidine incorporation assay; assay type: functional; conditions: C6, 24 h, read-out: ID50 (the source's name)
Procedure, shortened: (§1)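 Cells seeded at 1 × 10⁴/well in DMEM with 10% FCS and left 6 h to attach, then serum-starved 36 h. Compounds added in DMEM with 1% FCS, in triplicate, for 24 h. A 6 h [³H]thymidine pulse (0.5 µCi/well) followed, then SDS lysis and scintillation counting. % inhibition was scaled between 10% FCS (high) and serum-free (low) controls. ID₅₀ came from sigmoidal fits of triplicate dose-response data.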

Structure (SMILES)	IC50 [µM]
CCCCCCCCO[C@H]1O[C@H](CO)[C@@H](O)[C@H](O)[C@H]1NC(C)=O	> 50
CC(=O)N[C@H]1[C@@H](OCc2ccccc2)O[C@H](CO)[C@@H](O)[C@@H]1O	> 50
CCCCCCCC/C=C\CCCCCCCCO[C@H]1O[C@H](CO)[C@@H](O)[C@H](OS(=O)(=O)O)[C@H]1NC(C)=O	12.3
C=CCCC(=O)N[C@H]1[C@@H](OCCc2ccccc2)O[C@H](CO)[C@@H](O)[C@@H]1OS(=O)(=O)O	> 50
C=CCCC(=O)N[C@H]1[C@@H](OCCCCCCCCCCCCCCCC)O[C@H](CO)[C@@H](O)[C@@H]1OS(=O)(=O)O	22.6
CCCCCCCC/C=C\CCCCCCCC(=O)N[C@H]1[C@@H](OCCCCCCCC)O[C@H](CO)[C@@H](O)[C@@H]1O	12
CC(=O)N[C@H]1[C@@H](OCCCCc2ccccc2)O[C@H](CO)[C@@H](O)[C@@H]1O	> 50
CCCCC(=O)N[C@H]1[C@@H](OCCc2ccccc2)O[C@H](COCC(CO)(CO)CO)[C@@H](O)[C@@H]1O	> 50
CCCCC(=O)N[C@H]1[C@@H](OCCc2ccccc2)O[C@H](COCC(O)CO)[C@@H](O)[C@@H]1O (mixture of isomers)	> 50
C=CCCC(=O)N[C@H]1[C@@H](OCCc2ccccc2)O[C@H](CO)[C@@H](O)[C@@H]1O	> 50
C=CCCC(=O)N[C@H]1[C@@H](OCCCCCCCCCCCCCCCC)O[C@H](CO)[C@@H](O)[C@@H]1O	> 50
CCCCCCCCCCCCCCCCO[C@H]1O[C@H](COCC(CO)(CO)CO)[C@@H](O)[C@H](O)[C@H]1NC(=O)CCCC	18.3
CCCCCCCCCCCCCCCCO[C@H]1O[C@H](COCC(O)CO)[C@@H](O)[C@H](O)[C@H]1NC(=O)CCCCCCCCCCCCCCC (mixture of isomers)	2.6
CC(=O)N[C@H]1[C@@H](OCCc2ccccc2)O[C@H](CO)[C@@H](O)[C@@H]1O	> 50
CCCCCCCCCCCCCCCCO[C@H]1O[C@H](COCC(CO)(CO)COS(=O)(=O)O)[C@@H](O)[C@H](O)[C@H]1NC(=O)CCCC	11
CCCCCCCC/C=C\CCCCCCCC(=O)N[C@H]1[C@@H](OCCCCCCCC)O[C@H](COS(=O)(=O)O)[C@@H](O)[C@@H]1O	5.6
C=CCCC(=O)N[C@H]1[C@@H](OCCc2ccccc2)O[C@H](COS(=O)(=O)O)[C@@H](O)[C@@H]1O	> 50
CCCCCCCC/C=C\CCCCCCCCO[C@H]1O[C@H](CO)[C@@H](O)[C@H](O)[C@H]1NC(C)=O	1.3
CCCCC(=O)N[C@H]1[C@@H](OCCc2ccccc2)O[C@H](COCC(CO)(CO)COS(=O)(=O)O)[C@@H](O)[C@@H]1O	8.6
CCCCCCCCO[C@H]1O[C@H](CO)[C@@H](O)[C@H](O)[C@H]1NC(=O)c1ccccc1	> 50
CCCCCCCCCCCCCCCCO[C@H]1O[C@H](CO)[C@@H](O)[C@H](O)[C@H]1NC(C)=O	13
CCCCCCCC/C=C\CCCCCCCC(=O)N[C@H]1[C@@H](OCCCCCCCC)O[C@H](CO)[C@@H](O)[C@@H]1OS(=O)(=O)O	5.4
CCCCCCCC/C=C\CCCCCCCC(=O)N[C@H]1[C@@H](OCCCCCCCC)O[C@H](COCC(CO)(CO)CO)[C@@H](O)[C@@H]1O	11.9
CCCCCCCC/C=C\CCCCCCCCO[C@H]1O[C@H](COS(=O)(=O)O)[C@@H](O)[C@H](O)[C@H]1NC(C)=O	13

test system: A-375; experiment: Antimitotic activity against human A375 cells by [3H]thymidine incorporation assay; assay type: functional; conditions: A-375, 24 h, read-out: ID50 (the source's name); procedure, shortened: as §1

Structure (SMILES)	IC50 [µM]
CCCCCCCCO[C@H]1O[C@H](CO)[C@@H](O)[C@H](O)[C@H]1NC(C)=O	> 50
CC(=O)N[C@H]1[C@@H](OCc2ccccc2)O[C@H](CO)[C@@H](O)[C@@H]1O	> 50
CCCCCCCC/C=C\CCCCCCCCO[C@H]1O[C@H](CO)[C@@H](O)[C@H](OS(=O)(=O)O)[C@H]1NC(C)=O	2.1
C=CCCC(=O)N[C@H]1[C@@H](OCCc2ccccc2)O[C@H](CO)[C@@H](O)[C@@H]1OS(=O)(=O)O	> 50
C=CCCC(=O)N[C@H]1[C@@H](OCCCCCCCCCCCCCCCC)O[C@H](CO)[C@@H](O)[C@@H]1OS(=O)(=O)O	7.2
CCCCCCCC/C=C\CCCCCCCC(=O)N[C@H]1[C@@H](OCCCCCCCC)O[C@H](CO)[C@@H](O)[C@@H]1O	6
CC(=O)N[C@H]1[C@@H](OCCCCc2ccccc2)O[C@H](CO)[C@@H](O)[C@@H]1O	> 50
CCCCC(=O)N[C@H]1[C@@H](OCCc2ccccc2)O[C@H](COCC(CO)(CO)CO)[C@@H](O)[C@@H]1O	> 50
CCCCC(=O)N[C@H]1[C@@H](OCCc2ccccc2)O[C@H](COCC(O)CO)[C@@H](O)[C@@H]1O (mixture of isomers)	> 50
C=CCCC(=O)N[C@H]1[C@@H](OCCc2ccccc2)O[C@H](CO)[C@@H](O)[C@@H]1O	> 50
C=CCCC(=O)N[C@H]1[C@@H](OCCCCCCCCCCCCCCCC)O[C@H](CO)[C@@H](O)[C@@H]1O	> 50
CCCCCCCCCCCCCCCCO[C@H]1O[C@H](COCC(CO)(CO)CO)[C@@H](O)[C@H](O)[C@H]1NC(=O)CCCC	17
CCCCCCCCCCCCCCCCO[C@H]1O[C@H](COCC(O)CO)[C@@H](O)[C@H](O)[C@H]1NC(=O)CCCCCCCCCCCCCCC (mixture of isomers)	9.3
CC(=O)N[C@H]1[C@@H](OCCc2ccccc2)O[C@H](CO)[C@@H](O)[C@@H]1O	> 50
CCCCCCCCCCCCCCCCO[C@H]1O[C@H](COCC(CO)(CO)COS(=O)(=O)O)[C@@H](O)[C@H](O)[C@H]1NC(=O)CCCC	2.3
CCCCCCCCCCCCCCCCO[C@H]1O[C@H](COC[C@@H](O)CO)[C@@H](O)[C@H](O)[C@H]1NC(=O)CCCC	3.4
CCCCCCCC/C=C\CCCCCCCC(=O)N[C@H]1[C@@H](OCCCCCCCC)O[C@H](COS(=O)(=O)O)[C@@H](O)[C@@H]1O	15.6
CCCCCCCCCCCCCCCCO[C@H]1O[C@H](COCC(O)CO)[C@@H](O)[C@H](O)[C@H]1NC(=O)CCCC (stereo not given in full)	3
C=CCCC(=O)N[C@H]1[C@@H](OCCc2ccccc2)O[C@H](COS(=O)(=O)O)[C@@H](O)[C@@H]1O	> 50
CCCCCCCC/C=C\CCCCCCCCO[C@H]1O[C@H](CO)[C@@H](O)[C@H](O)[C@H]1NC(C)=O	4.8
CCCCC(=O)N[C@H]1[C@@H](OCCc2ccccc2)O[C@H](COCC(CO)(CO)COS(=O)(=O)O)[C@@H](O)[C@@H]1O	9.3
CCCCCCCCO[C@H]1O[C@H](CO)[C@@H](O)[C@H](O)[C@H]1NC(=O)c1ccccc1	> 50
CCCCCCCCCCCCCCCCO[C@H]1O[C@H](CO)[C@@H](O)[C@H](O)[C@H]1NC(C)=O	29.3
CCCCCCCC/C=C\CCCCCCCC(=O)N[C@H]1[C@@H](OCCCCCCCC)O[C@H](CO)[C@@H](O)[C@@H]1OS(=O)(=O)O	16
CCCCCCCC/C=C\CCCCCCCC(=O)N[C@H]1[C@@H](OCCCCCCCC)O[C@H](COCC(CO)(CO)CO)[C@@H](O)[C@@H]1O	13.3
CCCCCCCCCCCCCCCCO[C@H]1O[C@H](COC[C@H](O)CO)[C@@H](O)[C@H](O)[C@H]1NC(=O)CCCC	2.2
CCCCCCCC/C=C\CCCCCCCCO[C@H]1O[C@H](COS(=O)(=O)O)[C@@H](O)[C@H](O)[C@H]1NC(C)=O	0.6

test system: not listed separately; experiment: Antimitotic activity against rat stromal cells by [3H]thymidine incorporation assay; assay type: functional; conditions: read-out: ID50 (the source's name)

Structure (SMILES)	IC50 [µM]
CCCCCCCC/C=C\CCCCCCCCO[C@H]1O[C@H](CO)[C@@H](O)[C@H](O)[C@H]1NC(C)=O	10
CCCCCCCC/C=C\CCCCCCCCO[C@H]1O[C@H](COS(=O)(=O)O)[C@@H](O)[C@H](O)[C@H]1NC(C)=O	40
